Active and inactive are the calls of the source.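 The calls were made as follows: active = current rise at least 3 SD above the untreated control mean in each of two repeat wells; inactive = the rest.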

Chain of Potassium voltage-gated channel subfamily KQT member 1 (Homo sapiens) (P51787 whole entry, looked up): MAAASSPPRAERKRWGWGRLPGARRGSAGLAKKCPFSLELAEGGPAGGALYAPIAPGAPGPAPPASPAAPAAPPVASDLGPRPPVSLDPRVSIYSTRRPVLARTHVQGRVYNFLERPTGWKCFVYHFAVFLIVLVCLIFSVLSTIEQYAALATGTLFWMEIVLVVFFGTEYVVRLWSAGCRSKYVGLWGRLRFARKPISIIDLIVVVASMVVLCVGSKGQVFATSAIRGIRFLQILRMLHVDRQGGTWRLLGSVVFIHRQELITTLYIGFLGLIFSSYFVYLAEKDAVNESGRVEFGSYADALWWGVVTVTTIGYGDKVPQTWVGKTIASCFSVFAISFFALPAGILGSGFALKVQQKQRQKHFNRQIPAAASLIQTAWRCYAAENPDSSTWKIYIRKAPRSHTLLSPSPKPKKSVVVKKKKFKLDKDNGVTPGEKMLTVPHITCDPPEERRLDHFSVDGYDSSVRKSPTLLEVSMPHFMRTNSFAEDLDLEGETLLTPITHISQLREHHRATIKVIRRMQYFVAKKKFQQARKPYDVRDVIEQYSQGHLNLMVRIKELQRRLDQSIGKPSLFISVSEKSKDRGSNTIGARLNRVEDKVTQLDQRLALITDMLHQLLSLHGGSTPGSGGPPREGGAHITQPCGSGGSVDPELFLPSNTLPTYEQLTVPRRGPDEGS

This test concerns the target Potassium voltage-gated channel subfamily KQT member 1 (Homo sapiens) (UniProt P51787). Kind of test: KCNQ1 activators by electrophysiology – IonWorks patch clamp, KCNQ1-CHO cells, orthogonal assay for KCNQ1 potentiator project, confirmation (AID 493184).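 As to current potentiation: percent change of the same well's current before compound addition so 0% = no change.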 To be noted: automated patch clamp current, at 10 µM; hits give high values. The method in brief: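 Probe or stimulus: depolarizing pulse to +40 mV from -90 mV; Material: CHO cells carrying KCNQ1; Compound: one dose, 10 µM final; Signal: automated voltage clamp, amphotericin B perforated patch; Read-out basis: percent current increase versus pre-compound level; Buffer or medium: pH 7.4 external bath; Replication: duplicates.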
In the case of `CCOC(=O)c1c(C)[nH]c(C(=O)Cn2nnc(-c3ccccc3Cl)n2)c1C`, the outcome was inactive.

As to `COc1ccc(-c2csc(NC(=O)C3=NN(c4ccccc4)C(=O)CC3)n2)cc1`, the current potentiation was 101% (active).

Take `Cc1onc(-c2ccccc2)c1C(=O)NC(=S)Nc1sc2c(c1C#N)CCC(C)C2` (stereo not given): the result was inactive.

With `CCc1ccc(OCC(=O)Nc2ccc(S(=O)(=O)N3CCOCC3)cc2)cc1`, the outcome was inactive.

Take `C=C[C@@]1(C)CC(=O)[C@]2(O)[C@@]3(C)[C@@H](O)CCC(C)(C)[C@@H]3[C@H](OC(C)=O)[C@H](O)[C@@]2(C)O1`: the outcome was inactive.

For the compound `Cc1cc(C(=O)OCC(=O)NCc2ccco2)c(C)n1-c1ccc(F)cc1`, the outcome was inactive.

As to `COCCCNc1nc2ccccc2nc1NS(=O)(=O)c1cccs1`, the result was inactive.

As for `O=C(/C=C/c1ccco1)Nc1scc(-c2ccccc2)c1C(=O)O`, the outcome was inactive.

Regarding `COc1ccc(C)cc1N=Nc1ccc(O)c2ncccc12`, the outcome was inactive.

For the compound `CC1CCN(c2ccccc2NC(=S)NC(=O)c2cccs2)CC1`, the result was inactive.

For `COc1ccc2c(c1)cc(C)c1nnc(SCC(=O)N3CCN(C(=O)c4ccco4)CC3)n12`, the result was inactive.

Consider `O=C(O)c1ccccc1NS(=O)(=O)c1cccc(-n2sc3ccccc3c2=O)c1`, for which the result was inactive.

In the case of `CC(=O)Oc1c(-c2ccc(Br)o2)oc2ccccc2c1=O`, the result was inactive.

On to `Cc1ccc(N=Cc2cc(Br)cc(Cl)c2O)cc1`, for which the outcome was inactive.

With `CN(C(=S)NC(=O)c1ccccc1)C1CCCCC1`, the result was inactive.

In the case of `O=C(Nc1nnc(-c2ccc3c(c2)CCCC3)o1)c1ccc(Cl)cc1Cl`, the outcome was inactive.

As for `CCCC(=O)Nc1cc(Cl)ccc1N1CCN(C(=O)CC)CC1`, the result was inactive.

Consider `CCCn1c(NC(=O)CN2C(=O)NC3(CCCC3)C2=O)nc2ccccc21`, for which the result was inactive.

`C=C(C)CNC(=S)Nc1nc2c(cc1C(=O)OCC)CCCC2`: the result was inactive.

Regarding `O=C(NC(=S)NCCC1=CCCCC1)c1ccco1`, the outcome was inactive.

The values above are taken from PubChem BioAssay.
